TPT1 inh: inhibitors of Candida albicans tRNA 2'-phosphotransferase TPT1; recombinant caTPT1, FP RNA substrate dephosphorylation; inhibition, % at 5 µM; 300,000 tested, 0.81% active;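 active = inhibition above the mean of all tested compounds plus 3 SD, set per screening campaign, cut at about 24% in these data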;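 also: plate controls were DMSO alone for no effect and ferristatin control at 100 nM for full effect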
Rpn11 block: Rpn11 (human) deubiquitinase inhibition. human 26S proteasome, Ub4-pepOG fluorescence polarization; 20S core pre-blocked with epoxomicin. inhibition, % at 20 µM. 360,000 tested, 0.59% active. AID 588493;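 active = inhibition at 20 µM, scaled to each plate's controls, above about 33%, limit read from the data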
Target sequence (O00487 whole entry, looked up): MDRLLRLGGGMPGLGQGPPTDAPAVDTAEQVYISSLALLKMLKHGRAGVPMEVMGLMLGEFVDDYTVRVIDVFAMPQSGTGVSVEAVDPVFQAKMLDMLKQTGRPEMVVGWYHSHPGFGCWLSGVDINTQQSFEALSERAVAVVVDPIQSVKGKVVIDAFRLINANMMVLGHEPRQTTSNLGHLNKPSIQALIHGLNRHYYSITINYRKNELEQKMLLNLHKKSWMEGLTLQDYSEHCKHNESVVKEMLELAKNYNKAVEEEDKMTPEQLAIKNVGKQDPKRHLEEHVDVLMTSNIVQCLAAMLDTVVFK
HNF4A DNA FP: change in binding of human HNF4 alpha to DNA. P41235. HNF4a-FITC DNA binding, fluorescence polarization, 1 h. activity change, % at 10 µM. 360,000 tested, 0.3% active. AID 1224865; in the data active = activity change above about 30%, passing the limit was not always enough
CSN inh: blocks human CSN-mediated cullin deneddylation; Q92905; Purified CSN, SCF-Nedd8-OG deneddylation, fluorescence polarization; inhibition, % at 12.5 µM; 360,000 tested, 0.38% active; AID 651999;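 active = pattern-corrected inhibition above about 35%, with an unprinted fluorescence ratio check between 0.5 and 1.5, limit read from the data, passing the limit was not always enough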;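 also: 0% = enzyme with substrate and 100% = substrate without enzyme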
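Test system: purified human Csn5 enzyme expressed in HEK293T cells. Amount: 0.24 nM enzyme. Reagent: SCFSkp2-Nedd8OG substrate at 10 nM final. Schedule: 90 min incubation of compound, enzyme and substrate at room temperature. Detection: fluorescence polarization. Read-out: % inhibition of substrate cleavage by Csn5.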
TPT1 inh confirm: confirmation of Candida albicans TPT1 inhibitors; shares compounds with TPT1 inh; recombinant caTPT1, fluorescence polarization, RNase T1 coupled; inhibition, % at 5 µM; AID 2149; 2,400 tested, 74% active;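 active = inhibition above the primary screen limit, the mean inhibition of all tested compounds plus 3 SD, cut at about 25% in these data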
RNase T1 inh: counter-screen for TPT1 inhibitors: inhibitors of Aspergillus oryzae RNase T1; shares compounds with TPT1 inh; RNase T1 cleavage, fluorescence polarization, 1536-well; inhibition, % at 5 µM; 2,400 tested, 83% active; AID 2153;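 active = inhibition above the solvent-only control well mean plus 3 SD, limit set per screening run, cut at about 23% in these data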;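 also: plate controls were DMSO wells with enzyme for no effect and wells without RNase T1 for full effect; inhibitors block cleavage so intact labeled substrate keeps polarization high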
Target sequence (P00651 whole entry, looked up): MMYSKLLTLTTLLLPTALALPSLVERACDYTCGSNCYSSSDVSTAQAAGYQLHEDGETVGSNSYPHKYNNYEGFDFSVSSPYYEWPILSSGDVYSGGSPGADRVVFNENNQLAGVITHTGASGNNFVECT
Rpn11 inh conf: confirmation of human proteasome Rpn11 inhibitors | AID 602318 | inhibition, % at 20 µM | 1,900 tested, 29% active | purified human 26S proteasome, Ub4-pepOG fluorescence polarization; proteasome pretreated with epoxomicin | shares compounds with Rpn11 block
MMP-2 counter: MMP-2 (human) inhibition counter-screen | shares compounds with Rpn11 block | recombinant MMP-2, FRET peptide cleavage fluorescence | inhibition, % at 20 µM | 1,900 tested, 4% active;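 also: human MMP-2 activated beforehand with APMA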
Thrombin FP: counter-screen for RPN11 inhibitors: inhibition of bovine thrombin; shares compounds with Rpn11 block; bovine thrombin cleavage of Ub4-pepOG, fluorescence polarization; inhibition, % at 20 µM; 1,900 tested, 13% active; AID 602333;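 active = mean inhibition at least 40% at 20 µM, or signal 3 deviations below plate average, so some actives read negative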;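 also: plate controls were thrombin with DMSO for no effect and buffer wells lacking thrombin for full effect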
* marks the source's active call; other numbers are inactive results. Sampled rows, rich in hits. Any-hit rate of the full collection: about 1.5%. Rule as the data show it, unless noted: active = inhibition above about 40%; inactive = the rest.

What do the screens show for `CCC(C)N1C(=O)/C(=C\c2ccc(N3CCCCCC3)cc2)C(=O)NC1=S` (configuration not stated)?
TPT1 inh: 25*; Rpn11 block: 60*; HNF4A DNA FP: 8; CSN inh: 24; TPT1 inh confirm: 37*; RNase T1 inh: 58*; Rpn11 inh conf: 3; MMP-2 counter: 9; Thrombin FP: 0

What do the screens show for `CCOc1ccc(N2C(=O)/C(=C/c3ccc(C)o3)C(=O)NC2=S)cc1`?
TPT1 inh: 32*; Rpn11 block: 77*; HNF4A DNA FP: 21; CSN inh: 27; TPT1 inh confirm: 47*; RNase T1 inh: 57*; Rpn11 inh conf: 25; MMP-2 counter: 57*; Thrombin FP: 34

Results for CO[C@H]1C=C2CCN(C)[C@H]2C2c3cc4c(cc3C(=O)O[C@@H]21)OCO4 (some centres not stated) ?
TPT1 inh: 1; Rpn11 block: -5; HNF4A DNA FP: 3; CSN inh: -3

How did CCCCC1C(=O)NC(=S)NC1=O do in these assays?
TPT1 inh: -1

How did CCOC(=O)c1c(-n2c(C)cc(/C=C3\C(=O)NC(=O)N(C)C3=O)c2C)sc2c1CCCC2 do in these assays?
TPT1 inh: 17; Rpn11 block: 17; HNF4A DNA FP: 2; CSN inh: 2

What do the screens show for `Cc1cc(/C=C2\C(=O)NC(=O)N(c3ccc(Cl)cc3)C2=O)c(C)n1-c1sc2c(c1C#N)CCCC2`?
TPT1 inh: 46*; Rpn11 block: 50*; HNF4A DNA FP: 5; CSN inh: 27; TPT1 inh confirm: 19; RNase T1 inh: 28*; Rpn11 inh conf: 36; MMP-2 counter: -16; Thrombin FP: 24

How did CCN(CC)c1ccc(N=Cc2c(O)n(-c3cc(OC)ccc3OC)c(=O)[nH]c2=O)cc1 do in these assays?
TPT1 inh: 93*; Rpn11 block: 40*; HNF4A DNA FP: 13; CSN inh: 21; TPT1 inh confirm: 76*; RNase T1 inh: 88*; Rpn11 inh conf: 46*; MMP-2 counter: -9; Thrombin FP: 42*

What do the screens show for `COc1ccc(C(=O)OC2CC3CCC(C2)[N+]3(C)[O-])cc1OC` (configuration not stated)?
TPT1 inh: 3; Rpn11 block: -5; HNF4A DNA FP: 4; CSN inh: 1

Results for Clc1ccc(OCC#CCN2CCCCCC2)cc1 ?
TPT1 inh: 7; Rpn11 block: 2; HNF4A DNA FP: 4; CSN inh: -7

Results for CC1CCCCC1NC1CCN(C)CC1 (configuration not stated) ?
TPT1 inh: -2; Rpn11 block: -3; HNF4A DNA FP: 3; CSN inh: 6

How did NS(=O)(=O)c1ccc(N=Cc2c(O)n(C3CCCCC3)c(=O)n(C3CCCCC3)c2=O)cc1 do in these assays?
TPT1 inh: 44*; Rpn11 block: 72*; HNF4A DNA FP: 6; CSN inh: 23; TPT1 inh confirm: 19; RNase T1 inh: 25*; Rpn11 inh conf: 22; MMP-2 counter: -20; Thrombin FP: 18

What do the screens show for `COc1ccccc1-n1c(O)c(/C=C2\C=Nc3ccccc32)c(=O)[nH]c1=O`?
TPT1 inh: 29*; Rpn11 block: 48*; HNF4A DNA FP: 1; CSN inh: 4; TPT1 inh confirm: 15; RNase T1 inh: 22*; Rpn11 inh conf: 6; MMP-2 counter: 1; Thrombin FP: 0

What do the screens show for `CC(=O)Nc1ccc(OCCF)cc1`?
TPT1 inh: 0; Rpn11 block: -4; HNF4A DNA FP: -3; CSN inh: -5

How did Cc1cccc(N2C(=O)/C(=C/c3ccc(CN(CCC#N)S(C)(=O)=O)o3)C(=O)NC2=S)c1 do in these assays?
TPT1 inh: 34*; Rpn11 block: 42*; HNF4A DNA FP: 22; CSN inh: 31; TPT1 inh confirm: 21; RNase T1 inh: 29*; Rpn11 inh conf: 73*; MMP-2 counter: 46*; Thrombin FP: 125*

What do the screens show for `COc1ccc(-n2c(/C=C/c3ccc(O)c(O)c3)nc3ccccc3c2=O)cc1`?
TPT1 inh: 36*; Rpn11 block: 120*; HNF4A DNA FP: 20; CSN inh: 24; TPT1 inh confirm: 58*; RNase T1 inh: 61*; Rpn11 inh conf: 72*; MMP-2 counter: 3; Thrombin FP: 53*

What do the screens show for `Cc1nc2cc([N+](=O)[O-])ccc2c(=O)n1-c1cccc(Br)c1`?
TPT1 inh: -7; Rpn11 block: 1; HNF4A DNA FP: -8; CSN inh: 0

Results for Cc1cc(/C=C2\C(=O)NC(=O)N(Cc3ccco3)C2=O)c(C)n1-c1ccc(O)cc1 ?
TPT1 inh: 20; Rpn11 block: 34; HNF4A DNA FP: -12; CSN inh: 49

Results for Cn1c(O)c(/C=N/NC(=O)c2ccncc2)c(=O)n(C)c1=S ?
TPT1 inh: 116*; Rpn11 block: 96*; HNF4A DNA FP: 14; CSN inh: 22; TPT1 inh confirm: 101*; RNase T1 inh: 111*; Rpn11 inh conf: 39; MMP-2 counter: -39; Thrombin FP: 20

What do the screens show for `COc1ccc(Cn2c(N)c(C(=O)NCc3ccco3)c3nc4ccccc4nc32)cc1OC`?
TPT1 inh: 28*; Rpn11 block: 46*; HNF4A DNA FP: 11; CSN inh: 57*; TPT1 inh confirm: 7; RNase T1 inh: 12; Rpn11 inh conf: -4; MMP-2 counter: -37; Thrombin FP: -2

Results for C=CCn1c(O)c(/C=C2\C=Nc3ccccc32)c(=O)[nH]c1=O ?
TPT1 inh: 36*; Rpn11 block: 60*; HNF4A DNA FP: 1; CSN inh: 8; TPT1 inh confirm: 13; RNase T1 inh: 21; Rpn11 inh conf: 14; MMP-2 counter: -5; Thrombin FP: 10

Results for CCOC(=O)C1CCN(/C=C2/C(=O)NC(=O)N(Cc3ccco3)C2=O)CC1 ?
TPT1 inh: 7; Rpn11 block: 7; HNF4A DNA FP: -2; CSN inh: 19

Results for Cn1cc(C(=O)OCC(=O)NC2(C#N)CCCCC2)c2ccccc21 ?
Rpn11 block: 2; HNF4A DNA FP: -1; CSN inh: -6

How did COC(=O)C1=C(c2cccc(C#N)c2)C[C@@H]2CC[C@H]1N2C(=O)NCCCOC(C)C do in these assays?
Rpn11 block: 7; HNF4A DNA FP: -2; CSN inh: 1
